Experiments:
[1] = Ratio of UGT1A8/2B7-mediated unbound intrinsic glucuronidation clearance in human kidney microsomes to UGT1A8/2B7-mediated unbound intrinsic glucuronidation clearance in human liver microsomes at 1 uM; type: ADME
How it was run: (§1)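 Ratios of mean unbound CLint,UGT, each scaled per g tissue, between pooled liver, kidney and intestinal microsomes. Values come from 1 μM substrate-depletion assays in pH 7.1 phosphate at 37°C, run with or without BSA (1% for acids, 2% for bases/neutral drugs). Corrected for nonspecific binding. Kidney and liver n = 3; intestine n = 1; each in duplicate.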

[2] = Ratio of unbound intrinsic glucuronidation clearance in human intestinal microsomes in presence of 2% bovine serum albumin to unbound intrinsic glucuronidation clearance in human intestinal microsomes in absence of bovine serum albumin; type: ADME, Intestine, Microsome
How it was run: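 Ratios of mean scaled unbound CLint,UGT (per g tissue) between tissues, or between with and without BSA. Microsomal depletion assays at 1 μM, or 5 μM for propofol, in pH 7.1 phosphate at 37°C, read by LC-MS/MS. Kidney and liver n = 3, intestine n = 1, each in duplicate.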

[3] = Ratio of UGT1A8/2B7-mediated unbound intrinsic glucuronidation clearance in human kidney microsomes to UGT1A8/2B7-mediated unbound intrinsic glucuronidation clearance in human liver microsomes at 1 uM in presence of 2% bovine serum albumin; type: ADME; how it was run: as §1
[4] = Drug metabolism in human kidney microsomes assessed as UGT1A8/2B7-mediated unbound intrinsic glucuronidation clearance at 1 uM after 30 to 60 mins by LC-MS/MS analysis; type: ADME
How it was run: (§2)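 Pooled alamethicin-activated human liver, kidney or intestinal microsomes. […] Duplicate incubations of 30–60 min, with no-cofactor controls. Parent depletion read by LC-MS/MS. k from a single-exponential fit, corrected by fu,inc.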

[5] = Fraction unbound in human kidney microsomes at 1 uM after 30 to 60 mins by LC-MS/MS analysis; type: ADME
Liver microsome [6] = assay: Unbound intrinsic glucuronidation clearance in human liver microsomes at 1 uM after 30 to 60 mins by LC-MS/MS analysis in presence of UDP-glucuronosyltransferase and 2% bovine serum albumin; type: ADME; how it was run: as §2
[7] = Unbound intrinsic glucuronidation clearance in human intestinal microsomes at 1 uM after 30 to 60 mins by LC-MS/MS analysis in presence of UDP-glucuronosyltransferase; type: ADME, Intestine, Microsome
How it was run: (§3)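 Alamethicin-activated pooled microsomes (HLM 150 donors; HKM 8; HIM 18). Drug at 1 μM final, preincubated 5 min at 37°C in 0.1 M phosphate pH 7.1 with 3.45 mM MgCl2, 1.15 mM EDTA, 115 μM saccharic acid lactone. Started with […] cofactor (5 mM final), 30–60 min. Cofactor-free controls. Parent depletion by LC-MS/MS, single-exponential k. Corrected by HLM-dialysis fu,inc. Duplicates; n=3 (HIM n=1).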

Liver microsome [8] = assay: Fraction metabolized glucuronidation in human liver microsomes in presence of UDP-glucuronosyltransferase and bovine serum albumin; type: ADME
[9] = Fraction unbound in human plasma
[10] = Ratio of UGT1A8/2B7-mediated unbound intrinsic glucuronidation clearance in human intestinal microsomes to UGT1A8/2B7-mediated unbound intrinsic glucuronidation clearance in human liver microsomes at 1 uM; type: ADME; how it was run: as §1
[11] = Drug metabolism in human liver microsomes assessed as UGT1A8/2B7-mediated unbound intrinsic glucuronidation clearance at 1 uM after 30 to 60 mins by LC-MS/MS analysis in presence of 2% bovine serum albumin; type: ADME; how it was run: as §2
Liver microsome [12] = assay: Fraction metabolized glucuronidation in human liver microsomes in presence of UDP-glucuronosyltransferase; type: ADME
[13] = Clearance in iv dosed human; type: ADME, organism-based; settings: in vivo
[14] = Unbound intrinsic glucuronidation clearance in human kidney microsomes at 1 uM after 30 to 60 mins by LC-MS/MS analysis in presence of UDP-glucuronosyltransferase; type: ADME, microsome; how it was run: as §3
[15] = Fraction unbound in human intestinal microsomes at 1 uM after 30 to 60 mins by LC-MS/MS analysis; type: ADME, Intestine, Microsome
[16] = Ratio of UGT1A8/2B7-mediated unbound intrinsic glucuronidation clearance in human intestinal microsomes to UGT1A8/2B7-mediated unbound intrinsic glucuronidation clearance in human liver microsomes at 1 uM in presence of 2% bovine serum albumin; type: ADME; how it was run: as §1
[17] = Fraction unbound in human liver microsomes at 1 uM […] by LC-MS/MS analysis in presence of 2% bovine serum albumin; type: ADME
Liver microsome [18] = assay: Unbound intrinsic glucuronidation clearance in human liver microsomes at 1 uM after 30 to 60 mins by LC-MS/MS analysis in presence of UDP-glucuronosyltransferase; type: ADME; how it was run: as §3
[19] = Fraction unbound in human liver microsomes at 1 uM after 30 to 60 mins by LC-MS/MS analysis; type: ADME
[20] = Drug metabolism in human intestinal microsomes assessed as UGT1A8/2B7-mediated unbound intrinsic glucuronidation clearance at 1 uM after 30 to 60 mins by LC-MS/MS analysis; type: ADME, Intestine; how it was run: as §2
[21] = Glucuronidation clearance in human liver microsomes in presence of bovine serum albumin; type: ADME
[22] = Unbound intrinsic glucuronidation clearance in human intestinal microsomes at 1 uM after 30 to 60 mins by LC-MS/MS analysis in presence of UDP-glucuronosyltransferase and 2% bovine serum albumin; type: ADME, Intestine, Microsome; how it was run: as §2
[23] = Ratio of drug level blood to plasma in human; type: ADME; settings: blood and plasma
[24] = Drug metabolism in human kidney microsomes assessed as UGT1A8/2B7-mediated unbound intrinsic glucuronidation clearance at 1 uM after 30 to 60 mins by LC-MS/MS analysis in presence of 2% bovine serum albumin; type: ADME; how it was run: as §2
[25] = Ratio of UGT1A8/2B7-mediated unbound intrinsic glucuronidation clearance in human kidney microsomes to UGT1A8/2B7-mediated unbound intrinsic glucuronidation clearance in human intestinal microsomes at 1 uM; type: ADME; how it was run: as §1
[26] = Drug metabolism in human liver microsomes assessed as UGT1A8/2B7-mediated unbound intrinsic glucuronidation clearance at 1 uM after 30 to 60 mins by LC-MS/MS analysis; type: ADME; how it was run: as §2
[27] = Ratio of UGT1A8/2B7-mediated unbound intrinsic glucuronidation clearance in human kidney microsomes to UGT1A8/2B7-mediated unbound intrinsic glucuronidation clearance in human intestinal microsomes at 1 uM in presence of 2% bovine serum albumin; type: ADME; how it was run: as §1
[28] = Unbound intrinsic glucuronidation clearance in human kidney microsomes at 1 uM after 30 to 60 mins by LC-MS/MS analysis in presence of UDP-glucuronosyltransferase and 2% bovine serum albumin; type: ADME, microsome; how it was run: as §2
[29] = Glucuronidation clearance in human liver microsomes; type: ADME
[30] = target: T1, UDP-glucuronosyltransferase 2B7 (Homo sapiens, UniProt P16662); assay: Drug metabolism in human liver microsomes assessed as UGT2B7-mediated unbound intrinsic glucuronidation clearance at 1 uM after 30 to 60 mins by LC-MS/MS analysis in presence of 1% bovine serum albumin; type: ADME
T1 sequence (P16662 whole entry): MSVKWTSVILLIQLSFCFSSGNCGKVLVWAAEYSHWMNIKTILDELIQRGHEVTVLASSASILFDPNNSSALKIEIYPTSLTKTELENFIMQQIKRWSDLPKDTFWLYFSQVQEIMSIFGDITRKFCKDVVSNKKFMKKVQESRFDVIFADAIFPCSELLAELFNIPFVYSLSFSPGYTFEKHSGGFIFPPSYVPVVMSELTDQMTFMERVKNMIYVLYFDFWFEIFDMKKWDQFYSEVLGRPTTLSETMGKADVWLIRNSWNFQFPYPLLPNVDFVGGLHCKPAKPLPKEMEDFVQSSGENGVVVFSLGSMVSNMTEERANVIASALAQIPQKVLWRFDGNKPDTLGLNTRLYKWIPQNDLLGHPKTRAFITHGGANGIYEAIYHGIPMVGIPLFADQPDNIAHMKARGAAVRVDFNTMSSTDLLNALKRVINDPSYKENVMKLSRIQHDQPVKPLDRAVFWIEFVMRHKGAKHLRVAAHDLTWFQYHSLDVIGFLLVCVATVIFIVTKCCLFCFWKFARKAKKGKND

[31] = Unbound intrinsic glucuronidation clearance in human intestinal microsomes at 1 uM after 30 to 60 mins by LC-MS/MS analysis in presence of UDP-glucuronosyltransferase and 1% bovine serum albumin; type: ADME, Intestine, Microsome
[32] = target: T1, UDP-glucuronosyltransferase 2B7; assay: Drug metabolism in human kidney microsomes assessed as UGT2B7-mediated unbound intrinsic glucuronidation clearance at 1 uM after 30 to 60 mins by LC-MS/MS analysis; type: ADME
Liver microsome [33] = assay: Unbound intrinsic glucuronidation clearance in human liver microsomes at 1 uM after 30 to 60 mins by LC-MS/MS analysis in presence of UDP-glucuronosyltransferase and 1% bovine serum albumin; type: ADME
[34] = target: T1, UDP-glucuronosyltransferase 2B7; assay: Drug metabolism in human liver microsomes assessed as UGT2B7-mediated unbound intrinsic glucuronidation clearance at 1 uM after 30 to 60 mins by LC-MS/MS analysis; type: ADME
Liver microsome [35] = assay: Fraction unbound in human liver microsomes at 1 uM after 30 to 60 mins by LC-MS/MS analysis in presence of 1% bovine serum albumin; type: ADME; settings: microsomes, 1 µM
[36] = target: T1, UDP-glucuronosyltransferase 2B7; assay: Drug metabolism in human kidney microsomes assessed as UGT2B7-mediated unbound intrinsic glucuronidation clearance at 1 uM after 30 to 60 mins by LC-MS/MS analysis in presence of 1% bovine serum albumin; type: ADME
[37] = Unbound intrinsic glucuronidation clearance in human kidney microsomes at 1 uM after 30 to 60 mins by LC-MS/MS analysis in presence of UDP-glucuronosyltransferase and 1% bovine serum albumin; type: ADME, microsome
[38] = Renal clearance in human; type: ADME, organism-based, Kidney; settings: in vivo
[39] = target: T1, UDP-glucuronosyltransferase 2B7; assay: Drug metabolism in human intestinal microsomes assessed as UGT2B7-mediated unbound intrinsic glucuronidation clearance at 1 uM after 30 to 60 mins by LC-MS/MS analysis; type: ADME, Intestine

C=CCN1CC[C@]23c4c5ccc(O)c4O[C@H]2C(=O)CC[C@@]3(O)[C@H]1C5 [NALOXONE]
Ratio [1]: 0.348
Ratio [2]: 28
Ratio [3]: 0.304
CL free [4]: 0.14 mL/min/g
fraction unbound at 1 µM [5]: 1
CL free (Liver microsome [6]): 55.6 µL/min/mg
CL free [7]: 0.502 µL/min/mg
Drug metabolism (Liver microsome [8]): 0.89
fraction unbound [9]: 0.57
Ratio [10]: 0.026
CL free [11]: 2.22 mL/min/g
Drug metabolism (Liver microsome [12]): 0.65
clearance [13]: 21.7 mL/min/kg
CL free [14]: 10.9 µL/min/mg
fraction unbound at 1 µM [15]: 1
Ratio [16]: 0.131
fraction unbound at 1 µM [17]: 0.96
CL free (Liver microsome [18]): 10 µL/min/mg
fraction unbound at 1 µM [19]: 1
CL free [20]: 0.01 mL/min/g
CLhep predicted [21]: 19.3 mL/min/kg
CL free [22]: 14.2 µL/min/mg
blood plasma ratio [23]: 1
CL free [24]: 0.675 mL/min/g
Ratio [25]: 13.5
CL free [26]: 0.402 mL/min/g
Ratio [27]: 2.31
CL free [28]: 52.7 µL/min/mg
CLhep predicted [29]: 14.1 mL/min/kg

Cc1ccc(C)c(OCCCC(C)(C)C(=O)O)c1 [GEMFIBROZIL]
fraction unbound at 1 µM [5]: 0.9
CL free [30]: 73.6 mL/min/g
CL free [7]: 23.9 µL/min/mg
Drug metabolism (Liver microsome [8]): 0.86
CL free [31]: 40 µL/min/mg
fraction unbound [9]: 0.005
CL free [32]: 3.39 mL/min/g
CL free (Liver microsome [33]): 1840 µL/min/mg
Drug metabolism (Liver microsome [12]): 0.79
CL free [34]: 10.4 mL/min/g
CL free [14]: 265 µL/min/mg
fraction unbound at 1 µM [15]: 0.82
CL free (Liver microsome [18]): 259 µL/min/mg
Fu (Liver microsome [35]): 0.01
fraction unbound at 1 µM [19]: 0.9
CLhep predicted [21]: 1.93 mL/min/kg
CL free [36]: 24.4 mL/min/g
CL free [37]: 1910 µL/min/mg
CL renal [38]: 0.02 mL/min/kg
CL free [39]: 0.492 mL/min/g
CLhep predicted [29]: 1.78 mL/min/kg
